Measurements as given in ChEMBL document CHEMBL3734675, “Synthesis, antimycobacterial and antibacterial activity of fluoroquinolone derivatives containing an 3-alkoxyimino-4-(cyclopropylanimo)methylpyrrolidine moiety” (2015).
≈ marks a conversion by molar mass, not a printed value.

Legend:
Assay type in all cases: functional
[1] = tested on: Mycobacterium tuberculosis; test: Antimycobacterial activity against Mycobacterium tuberculosis H37Rv ATCC 27294 incubated for 7 days by microplate Alamar Blue assay; conditions: H37Rv ATCC 27294, 168 h
Outline: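 Fluorescence read-out. MIC is the lowest concentration that reduces fluorescence by at least 90% relative to the mean of replicate bacterium-only controls. Isoniazid and rifampicin were included as reference drugs.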

[2] = tested on: Escherichia coli; test: Antibacterial activity against Escherichia coli ATCC 25922 after 18 to 24 hrs by two-fold serial dilution method
Outline: (§1)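 Twofold serial dilution in agar media against Gram-positive and Gram-negative strains. Plates incubated at 35 °C for 18–24 h. MIC read as the lowest compound concentration giving complete inhibition of bacterial growth.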

[3] = tested on: Escherichia coli; test: Antibacterial activity against extended-spectrum beta-lactamase producing Escherichia coli 14-1 after 18 to 24 hrs by two-fold serial dilution method; outline: as §1
[4] = tested on: Escherichia coli; test: Antibacterial activity against extended-spectrum beta-lactamase producing Escherichia coli 14-2 after 18 to 24 hrs by two-fold serial dilution method; outline: as §1
[5] = tested on: Escherichia coli; test: Antibacterial activity against Escherichia coli 14-1 after 18 to 24 hrs by two-fold serial dilution method; outline: as §1
[6] = tested on: Escherichia coli; test: Antibacterial activity against Escherichia coli 14-2 after 18 to 24 hrs by two-fold serial dilution method; outline: as §1
[7] = tested on: Klebsiella pneumoniae; test: Antibacterial activity against extended-spectrum beta-lactamase producing Klebsiella pneumoniae 14-17 after 18 to 24 hrs by two-fold serial dilution method; outline: as §1
[8] = tested on: Klebsiella pneumoniae; test: Antibacterial activity against extended-spectrum beta-lactamase producing Klebsiella pneumoniae 14-18 after 18 to 24 hrs by two-fold serial dilution method; outline: as §1
[9] = tested on: Klebsiella pneumoniae; test: Antibacterial activity against extended-spectrum beta-lactamase producing Klebsiella pneumoniae 14-19 after 18 to 24 hrs by two-fold serial dilution method; outline: as §1
[10] = tested on: Klebsiella pneumoniae; test: Antibacterial activity against Klebsiella pneumoniae 14-1 after 18 to 24 hrs by two-fold serial dilution method; outline: as §1
[11] = tested on: Klebsiella pneumoniae; test: Antibacterial activity against Klebsiella pneumoniae 14-2 after 18 to 24 hrs by two-fold serial dilution method; outline: as §1
[12] = tested on: Klebsiella pneumoniae; test: Antibacterial activity against Klebsiella pneumoniae 14-3 after 18 to 24 hrs by two-fold serial dilution method; outline: as §1
[13] = tested on: Klebsiella pneumoniae; test: Antibacterial activity against Klebsiella pneumoniae 14-4 after 18 to 24 hrs by two-fold serial dilution method; outline: as §1
[14] = tested on: Pseudomonas aeruginosa; test: Antibacterial activity against Pseudomonas aeruginosa ATCC 27853 after 18 to 24 hrs by two-fold serial dilution method; outline: as §1
[15] = tested on: Pseudomonas aeruginosa; test: Antibacterial activity against Pseudomonas aeruginosa 14-9 after 18 to 24 hrs by two-fold serial dilution method; outline: as §1
[16] = tested on: Pseudomonas aeruginosa; test: Antibacterial activity against Pseudomonas aeruginosa 14-14 after 18 to 24 hrs by two-fold serial dilution method; outline: as §1
[17] = tested on: Pseudomonas aeruginosa; test: Antibacterial activity against Pseudomonas aeruginosa 14-15 after 18 to 24 hrs by two-fold serial dilution method; outline: as §1
[18] = tested on: Pseudomonas aeruginosa; test: Antibacterial activity against Pseudomonas aeruginosa 14-16 after 18 to 24 hrs by two-fold serial dilution method; outline: as §1
[19] = tested on: Staphylococcus aureus; test: Antibacterial activity against Staphylococcus aureus CMCC 26003 after 18 to 24 hrs by two-fold serial dilution method; outline: as §1
[20] = tested on: Staphylococcus aureus; test: Antibacterial activity against methicillin-sensitive Staphylococcus aureus 14-1 after 18 to 24 hrs by two-fold serial dilution method; outline: as §1
[21] = tested on: Staphylococcus aureus; test: Antibacterial activity against methicillin-sensitive Staphylococcus aureus 14-3 after 18 to 24 hrs by two-fold serial dilution method; outline: as §1
[22] = tested on: Staphylococcus aureus; test: Antibacterial activity against methicillin-sensitive Staphylococcus aureus 14-4 after 18 to 24 hrs by two-fold serial dilution method; outline: as §1
[23] = tested on: Staphylococcus aureus; test: Antibacterial activity against methicillin-resistant Staphylococcus aureus 14-4 after 18 to 24 hrs by two-fold serial dilution method
Outline: (§2)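 Agar media, standard twofold serial dilution. MIC is the lowest concentration giving complete inhibition of bacterial growth after incubation at 35 °C for 18–24 h. Ciprofloxacin and levofloxacin were run as comparators.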

[24] = tested on: Staphylococcus aureus; test: Antibacterial activity against methicillin-resistant Staphylococcus aureus 14-5 after 18 to 24 hrs by two-fold serial dilution method; outline: as §2
[25] = tested on: Staphylococcus epidermidis; test: Antibacterial activity against methicillin-sensitive Staphylococcus epidermidis 14-2 after 18 to 24 hrs by two-fold serial dilution method; outline: as §1
[26] = tested on: Staphylococcus epidermidis; test: Antibacterial activity against methicillin-resistant Staphylococcus epidermidis 14-21 after 18 to 24 hrs by two-fold serial dilution method; outline: as §2
[27] = tested on: Staphylococcus epidermidis; test: Antibacterial activity against methicillin-resistant Staphylococcus epidermidis 14-22 after 18 to 24 hrs by two-fold serial dilution method; outline: as §2
[28] = tested on: Staphylococcus epidermidis; test: Antibacterial activity against methicillin-resistant Staphylococcus epidermidis 14-37 after 18 to 24 hrs by two-fold serial dilution method; outline: as §2
[29] = tested on: Staphylococcus epidermidis; test: Antibacterial activity against methicillin-resistant Staphylococcus epidermidis 14-39 after 18 to 24 hrs by two-fold serial dilution method; outline: as §2
[30] = tested on: Streptococcus pneumoniae; test: Antibacterial activity against methicillin-resistant Streptococcus pneumoniae ATCC 19615 after 18 to 24 hrs by two-fold serial dilution method; outline: as §2
[31] = tested on: Enterococcus faecium; test: Antibacterial activity against Enterococcus faecium 14-2 after 18 to 24 hrs by two-fold serial dilution method; outline: as §1
[32] = tested on: Enterococcus faecium; test: Antibacterial activity against Enterococcus faecium 14-5 after 18 to 24 hrs by two-fold serial dilution method; outline: as §1
[33] = tested on: Enterococcus faecium; test: Antibacterial activity against Enterococcus faecium 14-6 after 18 to 24 hrs by two-fold serial dilution method; outline: as §1
[34] = tested on: Enterococcus faecalis; test: Antibacterial activity against Enterococcus faecalis 14-1 after 18 to 24 hrs by two-fold serial dilution method; outline: as §1
[35] = tested on: Enterococcus faecalis; test: Antibacterial activity against Enterococcus faecalis 14-2 after 18 to 24 hrs by two-fold serial dilution method; outline: as §1

Compound	MIC90 [1]	MIC [2]	MIC [3]	MIC [4]	MIC [5]	MIC [6]	MIC [7]	MIC [8]	MIC [9]	MIC [10]	MIC [11]	MIC [12]	MIC [13]	MIC [14]	MIC [15]	MIC [16]	MIC [17]	MIC [18]	MIC [19]	MIC [20]	other results
CCO/N=C1/CN(c2nc3c(cc2F)c(=O)c(C(=O)O)cn3[C@@H]2C[C@@H]2F)CC1(C)CNC1CC1 (stereo not given in full)	0.6 µg/mL (≈ 1.26 µM)	2 µg/mL (≈ 4.21 µM)	32 µg/mL (≈ 67.3 µM)	> 128 µg/mL	> 128 µg/mL	> 128 µg/mL	64 µg/mL (≈ 135 µM)	128 µg/mL (≈ 269 µM)	64 µg/mL (≈ 135 µM)	64 µg/mL (≈ 135 µM)	128 µg/mL (≈ 269 µM)	128 µg/mL (≈ 269 µM)	> 128 µg/mL	32 µg/mL (≈ 67.3 µM)	32 µg/mL (≈ 67.3 µM)	128 µg/mL (≈ 269 µM)	64 µg/mL (≈ 135 µM)	64 µg/mL (≈ 135 µM)	0.015 µg/mL (≈ 0.0315 µM)	1 µg/mL (≈ 2.1 µM)	MIC [21]: 2 µg/mL (≈ 4.21 µM); MIC [22]: 1 µg/mL (≈ 2.1 µM); MIC [23]: 4 µg/mL (≈ 8.41 µM); MIC [24]: 2 µg/mL (≈ 4.21 µM); MIC [25]: 16 µg/mL (≈ 33.6 µM); MIC [26]: 4 µg/mL (≈ 8.41 µM); MIC [27]: 4 µg/mL (≈ 8.41 µM); MIC [28]: 2 µg/mL (≈ 4.21 µM); MIC [29]: 4 µg/mL (≈ 8.41 µM); MIC [30]: 0.25 µg/mL (≈ 0.526 µM); MIC [31]: 4 µg/mL (≈ 8.41 µM); MIC [32]: 2 µg/mL (≈ 4.21 µM); MIC [33]: 4 µg/mL (≈ 8.41 µM); MIC [34]: 16 µg/mL (≈ 33.6 µM); MIC [35]: 1 µg/mL (≈ 2.1 µM)
O=C(O)c1cn([C@@H]2C[C@@H]2F)c2nc(N3C/C(=N/OCc4ccccc4)C(CNC4CC4)C3)c(F)cc2c1=O (stereo not given in full)	2.1 µg/mL (≈ 4.01 µM)	0.25 µg/mL (≈ 0.478 µM)	16 µg/mL (≈ 30.6 µM)	> 128 µg/mL	> 128 µg/mL	> 128 µg/mL	64 µg/mL (≈ 122 µM)	64 µg/mL (≈ 122 µM)	128 µg/mL (≈ 244 µM)	128 µg/mL (≈ 244 µM)	64 µg/mL (≈ 122 µM)	128 µg/mL (≈ 244 µM)	> 128 µg/mL	32 µg/mL (≈ 61.1 µM)	8 µg/mL (≈ 15.3 µM)	64 µg/mL (≈ 122 µM)	64 µg/mL (≈ 122 µM)	64 µg/mL (≈ 122 µM)	< 0.008 µg/mL	4 µg/mL (≈ 7.64 µM)	MIC [21]: 4 µg/mL (≈ 7.64 µM); MIC [22]: 16 µg/mL (≈ 30.6 µM); MIC [23]: 32 µg/mL (≈ 61.1 µM); MIC [24]: 8 µg/mL (≈ 15.3 µM); MIC [25]: 32 µg/mL (≈ 61.1 µM); MIC [26]: 16 µg/mL (≈ 30.6 µM); MIC [27]: 8 µg/mL (≈ 15.3 µM); MIC [28]: 16 µg/mL (≈ 30.6 µM); MIC [29]: 64 µg/mL (≈ 122 µM); MIC [30]: 1 µg/mL (≈ 1.91 µM); MIC [31]: 8 µg/mL (≈ 15.3 µM); MIC [32]: 16 µg/mL (≈ 30.6 µM); MIC [33]: 32 µg/mL (≈ 61.1 µM); MIC [34]: 64 µg/mL (≈ 122 µM); MIC [35]: 1 µg/mL (≈ 1.91 µM)
CO/N=C1/CN(c2nc3c(cc2F)c(=O)c(C(=O)O)cn3[C@@H]2C[C@@H]2F)CC1(C)CNC1CC1 (stereo not given in full)	0.45 µg/mL (≈ 0.975 µM)	1 µg/mL (≈ 2.17 µM)	16 µg/mL (≈ 34.7 µM)	> 128 µg/mL	> 128 µg/mL	> 128 µg/mL	64 µg/mL (≈ 139 µM)	64 µg/mL (≈ 139 µM)	32 µg/mL (≈ 69.3 µM)	32 µg/mL (≈ 69.3 µM)	64 µg/mL (≈ 139 µM)	128 µg/mL (≈ 277 µM)	> 128 µg/mL	16 µg/mL (≈ 34.7 µM)	16 µg/mL (≈ 34.7 µM)	64 µg/mL (≈ 139 µM)	64 µg/mL (≈ 139 µM)	32 µg/mL (≈ 69.3 µM)	< 0.008 µg/mL	1 µg/mL (≈ 2.17 µM)	MIC [21]: 1 µg/mL (≈ 2.17 µM); MIC [22]: 2 µg/mL (≈ 4.33 µM); MIC [23]: 4 µg/mL (≈ 8.67 µM); MIC [24]: 2 µg/mL (≈ 4.33 µM); MIC [25]: 16 µg/mL (≈ 34.7 µM); MIC [26]: 4 µg/mL (≈ 8.67 µM); MIC [27]: 4 µg/mL (≈ 8.67 µM); MIC [28]: 2 µg/mL (≈ 4.33 µM); MIC [29]: 4 µg/mL (≈ 8.67 µM); MIC [30]: 0.5 µg/mL (≈ 1.08 µM); MIC [31]: 4 µg/mL (≈ 8.67 µM); MIC [32]: 4 µg/mL (≈ 8.67 µM); MIC [33]: 2 µg/mL (≈ 4.33 µM); MIC [34]: 16 µg/mL (≈ 34.7 µM); MIC [35]: 1 µg/mL (≈ 2.17 µM)
CCO/N=C1/CN(c2nc3c(cc2F)c(=O)c(C(=O)O)cn3[C@@H]2C[C@@H]2F)CC1CNC1CC1 (stereo not given in full)	0.72 µg/mL (≈ 1.56 µM)	0.03 µg/mL (≈ 0.065 µM)	16 µg/mL (≈ 34.7 µM)	128 µg/mL (≈ 277 µM)	128 µg/mL (≈ 277 µM)	> 128 µg/mL	32 µg/mL (≈ 69.3 µM)	32 µg/mL (≈ 69.3 µM)	64 µg/mL (≈ 139 µM)	32 µg/mL (≈ 69.3 µM)	32 µg/mL (≈ 69.3 µM)	128 µg/mL (≈ 277 µM)	128 µg/mL (≈ 277 µM)	16 µg/mL (≈ 34.7 µM)	8 µg/mL (≈ 17.3 µM)	32 µg/mL (≈ 69.3 µM)	32 µg/mL (≈ 69.3 µM)	32 µg/mL (≈ 69.3 µM)	< 0.008 µg/mL	4 µg/mL (≈ 8.67 µM)	MIC [21]: 4 µg/mL (≈ 8.67 µM); MIC [22]: 8 µg/mL (≈ 17.3 µM); MIC [23]: 16 µg/mL (≈ 34.7 µM); MIC [24]: 8 µg/mL (≈ 17.3 µM); MIC [25]: 64 µg/mL (≈ 139 µM); MIC [26]: 16 µg/mL (≈ 34.7 µM); MIC [27]: 8 µg/mL (≈ 17.3 µM); MIC [28]: 16 µg/mL (≈ 34.7 µM); MIC [29]: 32 µg/mL (≈ 69.3 µM); MIC [30]: 1 µg/mL (≈ 2.17 µM); MIC [31]: 4 µg/mL (≈ 8.67 µM); MIC [32]: 16 µg/mL (≈ 34.7 µM); MIC [33]: 32 µg/mL (≈ 69.3 µM); MIC [34]: 32 µg/mL (≈ 69.3 µM); MIC [35]: 0.125 µg/mL (≈ 0.271 µM)
